In PubChem BioAssay AID720736 (The Scripps Research Institute Molecular Screening Center, 2013):
Calls of active or inactive are those of the source.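 How the source made its calls: active means growth inhibition of at least 50% in any replicate; inactive means growth inhibition below 50% in every replicate.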

Test: P. falciparum blood-stage growth inhibition, late-stage follow-up, M18AAP inhibitor project, cell-based, radiolabel, 3D7, RBCs, Set2 (AID 720736)
Conditions: P. falciparum 3D7 in RBCs, 3H-hypoxanthine incorporation, 48 h, at 10 µM, stronger effect = higher value
How it was run: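 Evaluation: % growth inhibition versus vehicle-treated parasites, background-subtracted. Assay system: P. falciparum 3D7-infected RBCs. Reagent: 3H-hypoxanthine, 0.5 µCi/well. Schedule: 48 h compound exposure at 37 °C in low-oxygen gas. Medium: hypoxanthine-free RPMI, 10% serum. Replication: triplicates, one or two experiments. Control set: vehicle-treated parasites and uninfected RBCs. Technique: 3H-hypoxanthine uptake by beta counting.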

## Oc1ccc(CCN2CCc3ccccc3C2)cc1O
Run 1
  growth inhibition: 52%
Run 2
  growth inhibition: 62%

## Cc1cccc2c(N(C)CCc3ccc(O)c(O)c3)ccnc12
Run 1
  growth inhibition: 5% (inactive)

## COc1ccc(CCNc2cncc3ccccc23)cc1OC
Run 1
  growth inhibition: 65%
Run 2
  growth inhibition: 63%

## COc1ccc(C2CCN(c3ccnc4ccccc34)CC2)cc1OC
Run 1
  growth inhibition: 1% (inactive)

## COc1ccc(CCCNc2c3ccccc3nc3ccccc23)cc1OC
Run 1
  growth inhibition: 88%
Run 2
  growth inhibition: 95%

## CN(CCc1ccc(O)c(O)c1)c1ncnc2ccccc12
Run 1
  growth inhibition: 1% (inactive)

## CCOc1ccc2nccc(NCCc3ccc(OC)c(OC)c3)c2c1
Run 1
  growth inhibition: 72%

## CC(Cc1ccc(O)c(O)c1)Nc1ccnc2ccccc12 (stereo unspecified)
Run 1
  growth inhibition: 19% (inactive)

## CN(CCCc1ccc(O)c(O)c1)c1c2ccccc2nc2ccccc12
Run 1
  growth inhibition: 21% (inactive)

## CCN(CCc1ccc(OC)c(OC)c1)c1c2ccccc2nc2ccccc12
Run 1
  growth inhibition: 18% (inactive)

## COc1ccc(CCNc2ncnc3ccccc23)cc1OC
Run 1
  growth inhibition: 5% (inactive)

## CN(CCc1ccc(O)c(O)c1)c1c2ccccc2nc2ccccc12
Run 1
  growth inhibition: 5% (inactive)

## Cc1cccc2c(NCCc3ccc(O)c(O)c3)ccnc12
Run 1
  growth inhibition: 56%

## Oc1ccc(C2CCN(c3ccnc4ccccc34)C2)cc1O (stereo unspecified)
Run 1
  growth inhibition: 95%

## COc1ccc(CCNc2ccc3ccccc3c2)cc1OC
Run 1
  growth inhibition: 0% (inactive)
Run 2
  growth inhibition: 3% (inactive)

## COc1ccc(CCN(C)c2ncnc3ccccc23)cc1OC
Run 1
  growth inhibition: 3% (inactive)

## COc1ccc(CCNC2CCN(Cc3ccccc3)CC2)cc1OC
Run 1
  growth inhibition: 88%
Run 2
  growth inhibition: 93%

## COc1ccc(CCCN(C)c2c3ccccc3nc3ccccc23)cc1OC
Run 1
  growth inhibition: 17% (inactive)

## Oc1ccc(CCNC(c2ccccc2)c2ccccc2)cc1O
Run 1
  growth inhibition: 47% (inactive)
Run 2
  growth inhibition: 57%

## CCN(CC)Cc1cc(Nc2ccnc3cc(Cl)ccc23)ccc1O
Run 1
  growth inhibition: 98%

## COc1ccc(CCNc2c3c(nc4ccccc24)CCCC3)cc1OC
Run 1
  growth inhibition: 38% (inactive)
Run 2
  growth inhibition: 55%

## Oc1ccc(CCNc2ccc3ccccc3c2)cc1O
Run 1
  growth inhibition: 21% (inactive)
Run 2
  growth inhibition: 18% (inactive)

## COc1ccc(CCNc2c3c(nc4ccc(C)cc24)CCCC3)cc1OC
Run 1
  growth inhibition: 27% (inactive)

## CN(CCCc1ccc(O)c(O)c1)c1ccnc2ccccc12
Run 1
  growth inhibition: 0% (inactive)

## CN(CCc1ccc(O)c(O)c1)c1ccnc2cc(Cl)ccc12
Run 1
  growth inhibition: 0% (inactive)

## COc1ccc(CCNc2cccc3ccccc23)cc1OC
Run 1
  growth inhibition: 9% (inactive)
Run 2
  growth inhibition: 20% (inactive)

## COc1ccc(CCN(C)c2c3ccccc3nc3ccccc23)cc1OC
Run 2
  growth inhibition: 98%

## COc1cc(Br)c(CCNc2c3ccccc3nc3ccccc23)cc1OC
Run 1
  growth inhibition: 95%

## Oc1ccc(CCNc2c3c(nc4ccccc24)CCCC3)cc1O
Run 1
  growth inhibition: 90%
Run 2
  growth inhibition: 95%

## O=C(O)CCCNc1c2ccccc2nc2ccccc12
Run 1
  growth inhibition: 0% (inactive)
Run 2
  growth inhibition: 15% (inactive)

## Oc1ccc(C2CCN(c3ccnc4ccccc34)CC2)cc1O
Run 1
  growth inhibition: 76%

## CC(C)(CNc1ccnc2ccccc12)c1ccc(O)c(O)c1
Run 1
  growth inhibition: 35% (inactive)

## COc1ccc(CNc2c3ccccc3nc3ccccc23)cc1OC
Run 1
  growth inhibition: 100%
Run 2
  growth inhibition: 99%

## O=C(O)CCCCNc1c2ccccc2nc2ccccc12
Run 1
  growth inhibition: 27% (inactive)
Run 2
  growth inhibition: 20% (inactive)

## COc1ccc(CCN(C)c2ccnc3c(F)cccc23)cc1OC
Run 1
  growth inhibition: 5% (inactive)

## Oc1ccc(CCNc2ccnc3c(F)cccc23)cc1O
Run 1
  growth inhibition: 0% (inactive)

## CCOc1ccc2nccc(N(C)CCc3ccc(OC)c(OC)c3)c2c1
Run 1
  growth inhibition: 15% (inactive)

## COc1ccc(CCCNc2c3c(nc4ccccc24)CCCC3)cc1OC
Run 1
  growth inhibition: 4% (inactive)

## Oc1ccc(CCNc2cncc3ccccc23)cc1O
Run 1
  growth inhibition: 38% (inactive)
Run 2
  growth inhibition: 27% (inactive)

## COc1ccc(CCN(C)c2ccncc2)cc1OC
Run 1
  growth inhibition: 0% (inactive)
Run 2
  growth inhibition: 0% (inactive)

## COc1ccc(CCNC2CCN(C)CC2)cc1OC
Run 1
  growth inhibition: 0% (inactive)
Run 2
  growth inhibition: 0% (inactive)

## O=c1ccn(CCNc2c3ccccc3nc3ccccc23)cc1OCc1ccccc1
Run 1
  growth inhibition: 92%
Run 2
  growth inhibition: 84%

## Oc1ccc(CCNc2cccc3ccccc23)cc1O
Run 1
  growth inhibition: 16% (inactive)
Run 2
  growth inhibition: 22% (inactive)

## COc1ccc(CCNC(c2ccccc2)c2ccccc2)cc1OC
Run 1
  growth inhibition: 0% (inactive)

## COc1ccc(CCN(C)c2ccnc3c(C)cccc23)cc1OC
Run 1
  growth inhibition: 5% (inactive)

## Oc1ccc(CCNc2c3ccccc3nc3ccccc23)cc1
Run 1
  growth inhibition: 95%
Run 2
  growth inhibition: 95%

## COc1ccc(CCN(C)c2ccnc3ccccc23)cc1OC
Run 1
  growth inhibition: 95%
Run 2
  growth inhibition: 94%

## COc1ccc(CCN2CCN(C)CC2)cc1OC
Run 1
  growth inhibition: 0% (inactive)
Run 2
  growth inhibition: 5% (inactive)

## CN(CCc1ccc(O)c(O)c1)c1ccncc1
Run 1
  growth inhibition: 3% (inactive)
Run 2
  growth inhibition: 13% (inactive)

## COc1cccc(CCNc2c3ccccc3nc3ccccc23)c1
Run 1
  growth inhibition: 100%
Run 2
  growth inhibition: 99%

## COc1ccc(CCNC(=O)c2cc(C)ccc2N)cc1OC
Run 1
  growth inhibition: 0% (inactive)

## COc1ccc(CCNc2ccncc2)cc1OC
Run 1
  growth inhibition: 6% (inactive)
Run 2
  growth inhibition: 12% (inactive)

## Oc1ccc(CCCNc2c3c(nc4ccccc24)CCCC3)cc1O
Run 1
  growth inhibition: 12% (inactive)

## Cc1c(OCc2ccccc2)c(=O)ccn1CCNc1c2ccccc2nc2ccccc12
Run 1
  growth inhibition: 94%
Run 2
  growth inhibition: 99%

## COc1ccc(CCNc2ccnc3cc(Cl)ccc23)cc1OC
Run 1
  growth inhibition: 69%

## CN(CCc1ccc(O)c(O)c1)c1ccnc2ccccc12
Run 1
  growth inhibition: 91%
Run 2
  growth inhibition: 95%

## CCN(CCc1ccc(O)c(O)c1)c1c2ccccc2nc2ccccc12
Run 1
  growth inhibition: 20% (inactive)

## NCCNc1c2ccccc2nc2ccccc12
Run 1
  growth inhibition: 100%
Run 2
  growth inhibition: 99%

## CN(CCc1ccc(O)c(O)c1)c1ccnc2c(F)cccc12
Run 1
  growth inhibition: 3% (inactive)

## COc1ccc(CCCN2CCN(C)CC2)cc1OC
Run 1
  growth inhibition: 0% (inactive)

## Oc1ccc(CCCNc2c3ccccc3nc3ccccc23)cc1O
Run 1
  growth inhibition: 91%
Run 2
  growth inhibition: 93%

## Oc1cccc(CCNc2ccnc3ccccc23)c1O
Run 1
  growth inhibition: 97%

## CN1CCN(CCCc2ccc(O)c(O)c2)CC1
Run 1
  growth inhibition: 5% (inactive)
Run 2
  growth inhibition: 0%

## COc1ccc(CCNc2c3ccccc3nc3ccccc23)cc1OC
Run 1
  growth inhibition: 98%
Run 2
  growth inhibition: 100%

## COc1cc(Br)c(CCNc2ccnc3ccccc23)cc1OC
Run 1
  growth inhibition: 90%

## COc1ccc(CCN2CCc3ccccc3C2)cc1OC
Run 1
  growth inhibition: 0% (inactive)
Run 2
  growth inhibition: 3% (inactive)

## Oc1ccc(CCNC2CCN(Cc3ccccc3)CC2)cc1O
Run 1
  growth inhibition: 90%
Run 2
  growth inhibition: 95%

## COc1ccc(CCNc2ccnc3c(C)cccc23)cc1OC
Run 1
  growth inhibition: 20% (inactive)

## Oc1ccc(C2CCCN(c3ccnc4ccccc34)C2)cc1O (stereo unspecified)
Run 1
  growth inhibition: 50%

## COc1ccc(CCNc2ccnc3c(F)cccc23)cc1OC
Run 1
  growth inhibition: 26% (inactive)

## Oc1ccc(CCNc2ccnc3cc(Cl)ccc23)cc1O
Run 1
  growth inhibition: 92%

## COc1ccc(CCNc2cc(C)nc3ccccc23)cc1OC
Run 1
  growth inhibition: 26% (inactive)

## COc1cc(Br)c(CCNc2c3c(nc4ccccc24)CCCC3)cc1OC
Run 1
  growth inhibition: 96%

## COc1ccc(CCN(C)c2ccnc3cc(Cl)ccc23)cc1OC
Run 1
  growth inhibition: 97%
Run 2
  growth inhibition: 92%

## CN1CCN(CCc2ccc(O)c(O)c2)CC1
Run 1
  growth inhibition: 4% (inactive)
Run 2
  growth inhibition: 0% (inactive)

## Oc1ccc(CCNc2ccnc3ccccc23)cc1O
Run 1
  growth inhibition: 89%
Run 2
  growth inhibition: 98%

## Cc1cc(N(C)CCc2ccc(O)c(O)c2)c2ccccc2n1
Run 1
  growth inhibition: 6% (inactive)

## COc1ccc(CCNc2c3ccccc3nc3ccccc23)cc1
Run 1
  growth inhibition: 100%
Run 2
  growth inhibition: 98%

## COc1ccc(C2CCN(c3ccnc4ccccc34)C2)cc1OC (stereo unspecified)
Run 1
  growth inhibition: 94%

## Cc1nc(NCCc2ccc(O)c(O)c2)c2c3c(sc2n1)CCC3
Run 1
  growth inhibition: 0% (inactive)
